This is a sample that favours compounds with a hit; in the whole collection about 4.1% have one here.
FLuc inhib CS = firefly luciferase enzyme inhibitors, primary screen, artefact control for luciferase-based inhibitor screens, biochemical, luminescence, ATPLite; inhibition, % at 10 µM; 200,000 tested, 1.5% active; 10 min;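 active means inhibition above about 50% when tested at 10 µM, limit read from the data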
Target sequence (P08659 whole entry, looked up): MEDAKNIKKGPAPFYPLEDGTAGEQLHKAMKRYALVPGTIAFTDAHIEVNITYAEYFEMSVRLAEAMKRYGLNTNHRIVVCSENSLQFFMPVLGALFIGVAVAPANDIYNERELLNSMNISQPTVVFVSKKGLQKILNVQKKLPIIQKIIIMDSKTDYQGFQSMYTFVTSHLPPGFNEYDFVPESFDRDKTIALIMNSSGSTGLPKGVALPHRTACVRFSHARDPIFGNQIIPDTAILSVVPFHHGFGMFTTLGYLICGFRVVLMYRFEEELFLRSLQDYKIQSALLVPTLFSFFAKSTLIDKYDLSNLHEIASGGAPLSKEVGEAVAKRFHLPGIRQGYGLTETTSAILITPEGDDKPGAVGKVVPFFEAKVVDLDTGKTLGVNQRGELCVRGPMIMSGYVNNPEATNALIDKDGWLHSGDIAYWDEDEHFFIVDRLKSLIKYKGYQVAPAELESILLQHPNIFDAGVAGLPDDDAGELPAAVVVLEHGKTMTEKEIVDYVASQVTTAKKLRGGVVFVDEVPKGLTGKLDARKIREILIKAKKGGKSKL
STAT1 act = STAT1 signaling activators, primary screen, cell-based, HTS, luciferase reporter | NIH 3T3 STAT1-luciferase reporter, IFN-gamma, luminescence; 100% = IFN-gamma alone, no compound | activation (% of control), % at 5.5 µM | 200,000 tested, 2.6% active;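 active means activation above the screen-wide mean activation plus 3 SD, cut at about 130% in these data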
FLuc stim CS = FLuc activators, initial screening, artefact control for FLuc-dependent activation tests, biochemical, ATPlite luminescence; Luciferin 4-monooxygenase (Photinus pyralis), P08659; ATPlite luciferase biochemical, 10 min; 0 = ATP-free wells, 1 = DMSO control; activation factor at 10 µM; 200,000 tested, under 10 active; AID 1027, 2008;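 active means luciferase activation factor, scaled between plate controls, of at least 2 with compound at 10 µM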
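Material: luciferase plus luciferin reagent, cell-free. Medium: PBS buffer for ATP. Also added: ATP substrate, dispensed from a 10.24 µM working solution in PBS. Doses: test compounds dosed from 2 mM stocks in 100% DMSO. Incubation: 10 min post-reagent at room temperature. Technique: light output (luminescence). Read-out basis: luminescence gain marking luciferase activators.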
APP 5'UTR act = activators of APP 5'UTR luciferase reporter, primary screen, SH-SY5Y cells. SH-SY5Y APP 5'UTR luciferase reporter, luminescence; zero percent = DMSO vehicle wells. activation, % at 2 µM. 190,000 tested, 1% active. AID 1276, 2008;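 active means activation above a set limit, based on mean plus 3 SD of controls, cut at about 140% in these data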
NF-kB expr up = activators of NF-kB expression in neurons, primary screen, cell-based, HTS | human neuronal cells, NF-kB reporter expression; active compounds read high | AID 1239, 2008 | fold change at 12.5 µM | 190,000 tested, 1.6% active; in the data active means fold change above about 3.3
Large screens that a line does not name were inactive.

Cc1cccc(NCc2nnc(-c3ccccc3)o2)c1C	none
CC(=O)c1c(C)nn(C(C)CC(=O)O)c1C (stereo not drawn)	none
COC(=O)CCSc1cc([N+](=O)[O-])cc2c1c(C1OCCO1)nn2-c1ccccc1	none
Cc1nn(-c2ccccn2)c2c1-c1nc(N)ncc1CC2	FLuc inhib CS 61, STAT1 act 134
CCOc1ccc(NC(=O)c2ccccn2)cc1	FLuc inhib CS 96
O=S(=O)(N1CCOCC1)n1cnc2ccccc21	none
Cc1ccccc1-c1nnc(-c2ccc(Cl)cc2)o1	STAT1 act 138, NF-kB expr up 4.1
Cc1ccc(OCC(=O)NCc2ccccn2)c(Br)c1	STAT1 act 141
COc1cc(/C=N/NC(=O)c2cccnc2)ccc1OS(=O)(=O)c1ccc(C)cc1	none
CC(=O)c1c(C)[nH]c(C(=O)OCC(=O)N2CCc3ccccc32)c1C	none
COc1ccc2nc(N/C(N)=N/C(=S)Nc3ccc(C)c(C)c3)nc(C)c2c1	none
N/C(=N\OC(=O)c1ccco1)c1cccc(Br)c1	FLuc inhib CS 56.0, APP 5'UTR act 136.6
COc1ccc2oc(=O)c(-c3nnc(N)s3)cc2c1	none
Cc1cc(C)nc(SCc2ccc(C(=O)N/N=C/c3ccncc3)cc2)n1	none
CCCc1cc(C(=O)Nc2ccccc2SC)no1	none
COc1ccc2nc(N3CCOCC3)cc(C)c2c1	NF-kB expr up 5
Cc1cccc(N/N=C2/COC(C)(C)CC2=O)c1	STAT1 act 136
COc1ccc(C(=O)Nn2cnc3ccccc3c2=O)c(OC)c1	STAT1 act 141
Cc1noc(NS(=O)(=O)c2ccc(N/C=C/C(=O)c3ccc4c(c3)OCO4)cc2)c1C	none
Cc1ccc(S(=O)(=O)N2CCOCC2)cc1NC(=O)COC(=O)C1COc2ccccc2O1 (stereo not drawn)	none
CCOc1ccc(C(=O)Nc2ncccc2Cl)cc1	STAT1 act 129
COCCOC(=O)/C=C1/NC(=O)CS1	none
Cc1ccc(OCc2nnc(SCCN3CCOCC3)n2C)cc1	none
O=C(Nc1nnc(-c2ccccc2)s1)c1ccc(F)cc1	none
CCOc1ccc(NC(=O)c2ccccc2O)cc1	FLuc inhib CS 87, NF-kB expr up 6.3
O=C(Cc1cccs1)N/N=C/C(Cl)=C/c1ccccc1	STAT1 act 147
c1ccc2c(Nc3nnc(-c4ccncc4)s3)cccc2c1	FLuc inhib CS 52
Cc1cc(NC(=O)c2ccc3c(c2)OCO3)no1	FLuc inhib CS 62
O=S(=O)(c1ccc(OCC(O)CN2CCN(c3ccccc3)CC2)cc1)N1CCOCC1 (stereo not drawn)	none
COc1ccccc1NC(=O)c1csc2c1CCC(C)C2 (stereo not drawn)	none
Cc1cccn2c(=O)c3cc(C(=O)NCc4cccnc4)c(=N)n(C(C)C)c3nc12	none
COc1ccc(-c2nnc(-c3ccc(N(C)C)cc3)o2)cc1	none
CCOc1ccc(C(CC(=O)O)NC(=O)COc2ccccc2OC)cc1OC (stereo not drawn)	none
Cc1cccc(/C=N/Nc2ccc3ccccc3n2)c1	FLuc inhib CS 91
CC(=O)n1nc(-c2ccc(C)cc2)nc1NCc1ccco1	none
CS(=O)(=O)N(Cc1ccc(Cl)cc1)c1ccc(C(=O)NCCSc2ccccn2)cc1	none
COC(=O)C(=Cc1ccc(OCc2ccc([N+](=O)[O-])cc2)c(OC)c1)C(=O)OC	NF-kB expr up 4.4
O=C1C(c2ccnc3ccccc23)=C(O)c2ccccc21	FLuc inhib CS 90.5, APP 5'UTR act 182.8
Cc1cc(O)cc2c(=O)c3ccccc3sc12	none
CC(C)COC(=O)C(N)C(C(=O)OCC(C)C)c1ccccc1 (stereo not drawn)	none
O=C(Nc1ccc2c(c1)OCCO2)c1cc2ccccc2o1	FLuc inhib CS 92, APP 5'UTR act 225, NF-kB expr up 9.2
CCN=C1S/C(=C\c2sccc2C)C(=O)N1CC	STAT1 act 130
CCCCCC(=O)N/N=C/c1ccc(N(C)C)cc1	STAT1 act 134.0
O=C(Nc1ccc(F)cc1)/C(Cl)=C/c1ccccc1	STAT1 act 150, APP 5'UTR act 188, NF-kB expr up 7.3
Cc1ccc(N2CN=C(c3ccccc3)NC2=S)cc1	STAT1 act 130
c1ccc(-c2ncc(-c3ccn[nH]3)s2)cc1	FLuc inhib CS 66, APP 5'UTR act 230, NF-kB expr up 7.3

Source: PubChem (several laboratories)
